Calls of active or inactive are those of the source. No cut-off for these calls is given here.

Test [1] concerns the target DNA polymerase I, thermostable (Thermus aquaticus) (UniProt P19821). The experiment in a line: Inhibition of Taq polymerase in RNase treated human HT1080 cells at 100 ug/mL by PCR. It is filed as cell-based. As to conditions: HT-1080.
Test [2] addresses Telomerase reverse transcriptase (Homo sapiens) (UniProt O14746). Briefly: Inhibition of human telomerase activity by TRAP assay. As to conditions: concentration not given here. In outline: (§1)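 TRAP format: DMSO-dissolved samples in a 50 µL mix with HT1080 cell extract, pH 8.3 Tris-HCl/KCl/MgCl2/EGTA/Tween 20 buffer, TS primer, 50 µM each dNTP, 2 U Taq and [32P]dCTP; CX primer held under wax. Extension ran 30 min at 23 °C, then 90 °C for 90 s and 31 PCR cycles. Products were bound to DE-51 paper and scintillation-counted. Inhibition was taken relative to DMSO, minus RNase-treated extract background.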

Test [3] has the same target. The experiment in a line: Inhibition of human telomerase activity at 100 ug/mL by TRAP assay. In outline: as §1

DNA polymerase I, thermostable (Thermus aquaticus), sequence (P19821 whole entry): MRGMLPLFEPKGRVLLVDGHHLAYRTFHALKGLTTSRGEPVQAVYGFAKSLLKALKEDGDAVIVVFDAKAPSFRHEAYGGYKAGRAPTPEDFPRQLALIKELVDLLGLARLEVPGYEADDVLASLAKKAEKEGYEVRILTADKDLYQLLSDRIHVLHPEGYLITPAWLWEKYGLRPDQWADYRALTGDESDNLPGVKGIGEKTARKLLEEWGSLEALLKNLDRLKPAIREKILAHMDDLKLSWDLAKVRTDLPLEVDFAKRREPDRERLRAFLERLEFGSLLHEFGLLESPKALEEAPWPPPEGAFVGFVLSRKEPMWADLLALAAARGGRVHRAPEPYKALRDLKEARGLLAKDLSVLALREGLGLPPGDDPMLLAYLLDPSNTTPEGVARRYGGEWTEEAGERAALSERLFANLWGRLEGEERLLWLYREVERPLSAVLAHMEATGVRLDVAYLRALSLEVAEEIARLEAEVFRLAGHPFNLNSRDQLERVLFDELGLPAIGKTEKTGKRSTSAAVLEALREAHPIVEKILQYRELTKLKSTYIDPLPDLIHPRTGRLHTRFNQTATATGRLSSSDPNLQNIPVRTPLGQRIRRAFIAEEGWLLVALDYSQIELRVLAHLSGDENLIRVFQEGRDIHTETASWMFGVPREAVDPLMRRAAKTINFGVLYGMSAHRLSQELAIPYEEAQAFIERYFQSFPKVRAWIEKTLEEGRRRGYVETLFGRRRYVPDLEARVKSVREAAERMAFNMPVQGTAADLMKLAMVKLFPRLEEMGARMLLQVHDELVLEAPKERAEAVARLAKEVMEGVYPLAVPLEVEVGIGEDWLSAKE
Telomerase reverse transcriptase (Homo sapiens), sequence (O14746 whole entry): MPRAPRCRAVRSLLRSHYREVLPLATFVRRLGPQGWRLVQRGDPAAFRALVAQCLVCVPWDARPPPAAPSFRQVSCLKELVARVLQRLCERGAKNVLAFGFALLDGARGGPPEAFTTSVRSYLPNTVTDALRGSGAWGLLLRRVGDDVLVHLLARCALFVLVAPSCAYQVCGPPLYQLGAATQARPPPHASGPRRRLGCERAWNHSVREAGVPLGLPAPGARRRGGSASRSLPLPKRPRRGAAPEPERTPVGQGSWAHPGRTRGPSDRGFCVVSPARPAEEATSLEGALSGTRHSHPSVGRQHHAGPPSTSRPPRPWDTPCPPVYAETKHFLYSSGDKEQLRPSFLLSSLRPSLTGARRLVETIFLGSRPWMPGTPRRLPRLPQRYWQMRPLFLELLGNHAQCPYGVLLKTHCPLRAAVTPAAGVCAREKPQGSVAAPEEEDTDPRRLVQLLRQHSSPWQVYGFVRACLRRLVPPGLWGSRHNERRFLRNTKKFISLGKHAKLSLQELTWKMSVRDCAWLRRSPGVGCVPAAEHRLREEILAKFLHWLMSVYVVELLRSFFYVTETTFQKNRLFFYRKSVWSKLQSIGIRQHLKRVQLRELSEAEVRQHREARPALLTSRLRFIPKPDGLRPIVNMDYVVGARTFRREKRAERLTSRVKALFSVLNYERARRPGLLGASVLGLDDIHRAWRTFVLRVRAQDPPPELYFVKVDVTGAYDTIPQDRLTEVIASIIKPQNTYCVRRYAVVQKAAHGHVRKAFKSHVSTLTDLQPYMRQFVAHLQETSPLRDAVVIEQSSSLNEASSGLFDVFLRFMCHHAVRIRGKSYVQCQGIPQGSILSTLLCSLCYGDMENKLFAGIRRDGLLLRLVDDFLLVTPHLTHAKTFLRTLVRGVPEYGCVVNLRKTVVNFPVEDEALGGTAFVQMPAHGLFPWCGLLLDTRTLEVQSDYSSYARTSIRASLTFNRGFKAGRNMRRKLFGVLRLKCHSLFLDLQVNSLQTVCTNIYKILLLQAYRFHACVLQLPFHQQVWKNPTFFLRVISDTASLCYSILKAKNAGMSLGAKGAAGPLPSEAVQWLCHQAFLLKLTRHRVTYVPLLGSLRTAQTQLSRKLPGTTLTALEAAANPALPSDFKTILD

Turning to `COc1cc(OC)c2c(O)c3c(=O)cc(C)oc3c(-c3c(OC)cc4cc(O)c5c(=O)cc(C)oc5c4c3OC)c2c1`, the inhibition in test [1] and in test [2] was 40% throughout. The result in test [3] was inactive.
Take `COc1cc(OC)c2c(c1)c(-c1c(OC)cc3cc(O)c4c(=O)cc(C)oc4c3c1OC)c(O)c1c(=O)cc(C)oc12`: the outcome in test [3] was inactive.
Regarding `COc1cc(OC)c2c(O)c3c(=O)cc(C)oc3c(-c3c(OC)cc4cc5oc(C)cc(=O)c5c(O)c4c3OC)c2c1`, the values for the inhibition in test [1] and in test [2] were 49% and 52%, respectively. Further, in test [3], the result was inactive.
Regarding `COc1cc(OC)c2c(c1)c(-c1c(OC)cc3cc4oc(C)cc(=O)c4c(O)c3c1OC)c(O)c1c(=O)cc(C)oc12`, the result in test [3] was inactive.
As to `COc1cc(OC)c2c(O)c3c(=O)cc(C)oc3c(-c3c(O)cc4cc(O)c5c(=O)cc(C)oc5c4c3OC)c2c1`, the inhibition in test [1] is 40%; in test [2] it was 41%. Moreover, the result in test [3] was inactive.

One may read the inhibition as the relative decrease from the control value, in per cent. A lower inhibition goes with little suppression.

The record behind these values is ChEMBL document CHEMBL1159338, “New dimeric naphthopyrones from Aspergillus niger” (J Nat Prod, 2003).
